This is an account of results in ChEMBL document CHEMBL1130386, “Structure-activity relationship of newly synthesized quinoline derivatives for reversal of multidrug resistance in cancer” (1997).

This assay has as its system K562. Kind of assay: MDR-reversing activity in K562/ADM cells at 1 uM concentration of [3H]-VCR (vincristine), activity expressed relative to verapamil. Type of assay: functional, Homo sapiens. Summed up: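 K562/ADM cells at 1.5 × 10^6/mL in growth medium with 10 mM HEPES were incubated at 37 °C with 30 nM [3H]VCR (5.6 Ci/mmol), with or without modulator (1 µM) or verapamil. At intervals, aliquots were spun through a 4:1 silicone oil/liquid paraffin layer. Pellets were lysed overnight in 0.5 N KOH and counted by liquid scintillation. Intracellular VCR was scaled to verapamil.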

For `OC(COc1cccc2ncccc12)CN1CCN(C2c3ccccc3CCc3ccccc32)CC1` (stereo unspecified), the Activity turned out to be 371%.
Turning to `OC(COc1cccc2ncccc12)CN1CCN(C2c3ccccc3COc3ccccc32)CC1` (stereo unspecified), the Activity is on record as 414%.
Consider `O=C(C(c1ccc(F)cc1)c1ccc(F)cc1)N1CCN(CC(O)COc2cccc3ncccc23)CC1` (stereo unspecified), for which the Activity was determined as 263%.
In the case of `OC(COc1cccc2ncccc12)CN1CCN(CC(c2ccccc2)c2ccccc2)CC1` (stereo unspecified), the Activity came out at 327%.
In the case of `OC(COc1cccc2ncccc12)CN1CCC(=C(c2ccc(F)cc2)c2ccc(F)cc2)CC1` (stereo unspecified), the Activity is recorded as 246%.
For `O=C(C1c2ccccc2Oc2ccccc21)N1CCN(CC(O)COc2cccc3ncccc23)CC1` (stereo unspecified), the Activity was 279%.
In the case of `O=C(C1c2ccccc2-c2ccccc21)N1CCN(CC(O)COc2cccc3ncccc23)CC1` (stereo unspecified), the Activity is given as 213%.
For the molecule `OC(COc1cccc2ncccc12)CN1CCN(C(c2ccccc2)c2cccs2)CC1` (stereo unspecified), the Activity came to 428%.
As for `OC(COc1ccccc1)CN1CCN(C(c2ccccc2)c2ccccc2)CC1` (stereo unspecified), the Activity turned out to be 56%.
The figure for `CCCCCCCCCCCCCCCCCCN1CCN(CC(O)COc2cccc3ncccc23)CC1` (stereo unspecified) is 55%; for `OC(COc1cccc2ncccc12)CN1CCN(Cc2ccccc2)CC1` (stereo unspecified) it is 123%; for `OC(COc1cccc2ncccc12)CN1CCN(C(c2ccc(F)cc2)c2ccc(F)cc2)CC1` (stereo unspecified) it is 265%.
On to `OC(COc1cccc2ncccc12)CN1CCN(C(c2ccccc2)c2ccccc2)CC1` (stereo unspecified), for which the Activity worked out at 358%.
Regarding `COc1ccc(C(c2ccc(OC)cc2)N2CCN(CC(O)COc3cccc4ncccc34)CC2)cc1` (stereo unspecified), the Activity came to 260%.
With `O=C1C(=O)N(C2c3ccccc3CCc3ccccc32)CCN1CC(O)COc1cccc2ncccc12` (stereo unspecified), the Activity is recorded as 81%.
`OC(COc1cccc2ncccc12)CN1CCN(C2c3ccccc3-c3ccccc32)CC1` (stereo unspecified): the Activity is recorded as 229%.
For the molecule `OC(CNCCC(c1ccccc1)c1ccccc1)COc1cccc2ncccc12` (stereo unspecified), the Activity was 343%.
For `OC(CNCC(c1ccccc1)c1ccccc1)COc1cccc2ncccc12` (stereo unspecified), the Activity amounted to 117%.
The figure for `CN1CCN(CC(O)COc2cccc3ncccc23)CC1` (stereo unspecified) is 47%; for `OC(COc1cccc2ncccc12)CN1CCN(C2c3ccccc3CCc3cccnc32)CC1` (stereo unspecified) it is 316%.
For `OC(COc1cccc2ncccc12)CN1CCN(C(c2ccccc2)c2ccc(Cl)cc2)CC1` (stereo unspecified), the Activity was determined as 243%.
For `OC(COc1cccc2ccccc12)CN1CCN(C(c2ccccc2)c2ccccc2)CC1` (stereo unspecified), the Activity worked out at 32%.
With `OC(COc1cccc2ncccc12)CN1CCNCC1` (stereo unspecified), the Activity is 65%.
For the molecule `OC(COc1cccc2ncccc12)CN1CCC(=C2c3ccccc3CCc3ccccc32)CC1` (stereo unspecified), the Activity was 374%.
Next, `OC(COc1cccc2ncccc12)CN1CCC(=C(c2ccccc2)c2ccccc2)CC1` (stereo unspecified): 309%; `O=C(C(c1ccccc1)c1ccccc1)N1CCN(CC(O)COc2cccc3ncccc23)CC1` (stereo unspecified) [DOFEQUIDAR]: 381%.
